Experimental data published in the RNAGym collection of RNA variant scans (doi:10.1126/science.aae0568).
This sample holds only a part of the variants without activity.

B1: tRNA (parent)
chain: GUUCCGUUGGCGUAAUGGUAACGCGUCUCCCUCCUAAGGAGAAGACUGCGGGUUCGAGUCCCGUACGGAACG

Variants of: B1
Experiment: yeast fitness relative to wild type (ratio to wild type); higher = fitter; tRNA-Arg(CCU), competitive growth, 37 C, YPD
In short: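 Gene amplicons from the start population and from each of six end populations were read by 100-nucleotide paired-end sequencing. Those end populations came from pooled Saccharomyces cerevisiae strains carrying tRNA-Arg(CCU) gene variants at the native locus, competed in YPD at 37°C for 24 hours. Fitness relative to wild type was worked out from changes in genotype frequencies. Genotypes needed ≥ 100 starting reads, and estimates < 0.5 were set to 0.5.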

Row | Variant | yeast fitness
1 | GUUCCGUUGGAGUGAUGGUAACGUGUCUCCCUCCUAAGGACAAGACUGCGGGUUGGAGUCCCGUACGGAACG [C11A A14G C24U G41C C55G] | 0.581
2 | GUUCCGUUGGAGUGAUGGUAACGCGUCUUCCUCCUAAGGAGAAGACUGCGGGUUCGAGUCCCGUCCGGAACG [C11A A14G C29U A65C] | ≤ 0.5
3 | GUUCCGUUGGAGUGAUGGUAACGCGUCUCCGUCGUAAGGAGAAGACUGCGGGUUCGAGUCCCGUACGGAACG [C11A A14G C31G C34G] | ≤ 0.5
4 | GUUCCGUUGGAGUGAUGGGAACGCGUCUCCCUCCUAAGGAGACGACUGCGGGAUCGAGUCCCGUAUGGAACG [C11A A14G U19G A43C U53A C66U] | 0.601
5 | GUUCCGUUGGAGUUAUGGUACCGCGUCUCCCUCCUAAGGAGAAGAUUGCGGGCUCGAGUCCCGUGCGGAACG [C11A A14U A21C C46U U53C A65G] | 0.575
6 | GUUCCGUUGGAGUUAUGGUAACGCGUCUCCCUCCUAAGGAGGAGACUGCGGGUUCGAGUCCAGUAUGGAACG [C11A A14U A42G C62A C66U] | ≤ 0.5
7 | GUUCCGUUGGAGUUAUGGUAACGUGUCUCCCUCGACAGGAGAAGACUGCGGGUUCGAGUCACGUACGGAACG [C11A A14U C24U C34G U35A A36C C61A] | ≤ 0.5
8 | GUUCCGUUGGAGUUAUGGUAACGCGUCUCGCUCCUAAGGAGAAGACUGCGGGUUCGAGUCCCGUACGGAACG [C11A A14U C30G] | ≤ 0.5
9 | GUUCCGUUGGAGUUAUGGUAACGCGUCUCUCUACUUAGGAGAAGACUGCGGGUUCGGGUCCCGUACGGAACG [C11A A14U C30U C33A A36U A57G] | ≤ 0.5
10 | GUUCCGUUGGAGUUAUGGUAACGCGUCUCUCUACUUAGGAGAAGACUGCGGGUUCGGGUCCCGUACGGGACG [C11A A14U C30U C33A A36U A57G A69G] | ≤ 0.5
11 | GUUCCGUUGGAGUUAUGGUAACGCGUCUCCCUCCUAAGGAGAAGACUGCGGGUUCGAGCCCUGUACGGAACG [C11A A14U U59C C62U] | ≤ 0.5
12 | GUUCCGUUGGAGUACUGGUAACGCGUCUCCCUCCUAAGGAGAAGACUGCGGGUUCGGGUCUCGUACGGAACG [C11A A15C A57G C61U] | ≤ 0.5
13 | GUUCCGUUGGAGUACUGGUAACGAGUAUCCCUCCUAAGGACAAGACUGCGGGUUCAAGUCCCGUACGGAACG [C11A A15C C24A C27A G41C G56A] | 0.542
14 | GUUCCGUUGGAGUACUGGUAACGGGUCUCCCUCCUAAGGAGAAGACUGCGGGUUCGAGUCACGUACGGCACG [C11A A15C C24G C61A A69C] | ≤ 0.5
15 | GUUCCGUUGGAGUACUGGUAACGGGUCUCCCUCCUAAGGAGAAGACUGCGGGUUCGAAUCCCGUACGGAACG [C11A A15C C24G G58A] | ≤ 0.5
16 | GUUCCGUUGGAGUACUGGUAACGCGUCUCCCUCCUAAGGAGAAGACUGCGGGUCCGAGUCCCGUAGGGAACG [C11A A15C U54C C66G] | ≤ 0.5
17 | GUUCCGUUGGAGUAGUGGUGACGCGUCUCCCUCCUACGGAGAAGACUGCAGGUUCGAGUCCCGUACCGAACG [C11A A15G A20G A37C G50A G67C] | ≤ 0.5
18 | GUUCCGUUGGAGUAGUGGUGACGUGUCUCCCUCCUACGGAGAAGACUGCAGGUUCGAGUCCCGUACCGAACG [C11A A15G A20G C24U A37C G50A G67C] | ≤ 0.5
19 | GUUCCGUUGGAGUAGUGGUAACGCGUCUCCAUCCUAAGGAGAAGACUGCGGGUUCGAGUACCGUACGGAACG [C11A A15G C31A C60A] | ≤ 0.5

Row | Variant | yeast fitness
20 | GUUCCGUUGGAGUAGUGGUAACGCGUCUCCCUCGUAAGGAGAAGACUGCGGCUUCGAGUCUCGUACGGAACG [C11A A15G C34G G52C C61U] | ≤ 0.5
21 | GUUCCGUUGGAGUAGUGGUAACGCGUCUCCCUCCUAAGGAGAAGACUGUGGGUUCGAGUCCCGUAUGGAACG [C11A A15G C49U C66U] | ≤ 0.5
22 | GUUCCGUUGGAGUAGUGGUAACGCGUCUCCCUCCUAAGGAGAAGACUGCGGGUUCGAGUCUCGUACGGAACG [C11A A15G C61U] | 0.528
23 | GUUCCGUUGGAGUAGUGGUAACGCGUCUCCCUCCUAAGGAGAAGACUGCGGGUUCGAGUCUCGUUCGGAACG [C11A A15G C61U A65U] | ≤ 0.5
24 | GUUCCGUUGGAGUAGUGGUAACGCGUCUCCCUCCUAAGGAGAAGACUGCGGGUUCGACUCCCGUACGGAACG [C11A A15G G58C] | 0.505
25 | GUUCCGUUGGAGUAUUGGUCACGCGUCUCCCUCGUAAGGAGAAGACUGCGGGUUCGAGUCCCGUACGGAACG [C11A A15U A20C C34G] | ≤ 0.5
26 | GUUCCGUUGGAGUAUUGGUCACGCGUCUCCCUCGUAAGGAGAAGACUGCGGGUUCGAGUCCCGUCCGGAACG [C11A A15U A20C C34G A65C] | ≤ 0.5
27 | GUUCCGUUGGAGUAUUGGUGACGCGUCUCCCUCCUAAGGAGAAGACUGCGGGUUCGAGUCCCGUACGGAACG [C11A A15U A20G] | ≤ 0.5
28 | GUUCCGUUGGAGUAUUGGUAACGCGUCUCACUCCUAAGGAGCAGACUGCGGGUUCGAGUCCCGUACGGAACG [C11A A15U C30A A42C] | ≤ 0.5
29 | GUUCCGUUGGAGUAUUGGUAACGCGUCUCCCUCAUAAGCCGAAGACUGCGGGUUCCAGUCGGGUACGCAACG [C11A A15U C34A G39C A40C G56C C61G C62G G68C] | ≤ 0.5
30 | GUUCCGUUGGAGUAAUGGUCACGUGUCUCCCUCCUAAGGAGAAGACUGCGGGUUGGAGUCCCGUACGGAACG [C11A A20C C24U C55G] | 0.617
31 | GUUCCGUUGGAGUAAUGGUCACGCGUCUUCCUCCUAAGGAGAAGACUGCGGGUUCGAGUCCCGUACGGAACG [C11A A20C C29U] | 0.564
32 | GUUCCGUUGGAGUAAUGGUCACGCGUCUUCCUCCUAAGGAGAAGACCGCGGGUUCGAGUCCCGUACGGAUCG [C11A A20C C29U U47C A70U] | ≤ 0.5
33 | GUUCCGUUGGAGUAAUGGUGACGCGUCUCCCUCCUAAGGAGAAGACUGCGGGUUCGAGUCCCGUACGGAACG [C11A A20G] | 0.556
34 | GUUCCGUUGGAGUAAUGGUGACGCGUCUCCCUCCUAAGGAGAAGACUGCGGGUUUGAGUCACGUACGGAACG [C11A A20G C55U C61A] | ≤ 0.5
35 | GUUCCGUUGGAGUAAUGGUGACGCGUCUCCCUCCUAAGGAGAAGACUGCGGGUUCGAGUCCAGUACGGAACG [C11A A20G C62A] | 0.605
36 | GUUCCGUUGGAGUAAUGGUGACGCGUCUCCCUCCUAAGGAGAAGACUGCGGGUUCGAGUCCAGUACAGAACG [C11A A20G C62A G67A] | ≤ 0.5
37 | GUUCCGUUGGAGUAAUGGUGACGCGUCUCCCUCCUAAGGAGAAGACUGCGGGUUCGAGUCCUGUAAGGAACG [C11A A20G C62U C66A] | ≤ 0.5
38 | GUUCCGUUGGAGUAAUGGUGACGCGUCUCCCUCCUAAGAAGAAGACUGCGAGAUCGAGUCCCCUACGGAACG [C11A A20G G39A G51A U53A G63C] | 0.545
